Measured values collected from several papers.
Compare with care: the assays were run in different laboratories.
Target: Calcium/calmodulin-dependent protein kinase type 1 (CAMK1, Homo sapiens, UniProt Q14012)

`C1=C/COCc2cc(ccc2OCCN2CCCC2)Nc2nccc(n2)-c2cccc(c2)COC/1` has a remaining binding of 65% (binding; 0.1 µM).
For `COc1ccc2oc(-c3ccc4nc(N)oc4c3)c/c(=N\c3ccccc3NC(=O)CCN)c2c1`, the remaining binding was 70% (binding; 1 µM).
The inhibition of `Cc1cc(O)c(-c2ccc([C@@H](C)CN(C)C)cc2)c2c1[nH]c(=O)c1sccc12` is reported as 2.27% (cell-free assay, inhibitor; 0.1 µM, lysate).
For `CC#CC(=O)N1CCC[C@H]1c1nc(-c2ccc(C(=O)Nc3ccccn3)cc2)c2c(N)nccn12`, the inhibition was 26% (enzyme activity, inhibitor; 1 µM).
`Cc1ccc(NC(=O)c2ccnc(C(F)(F)F)c2)cc1-c1cc(OCCO)nc(N2CCOCC2)c1` has a remaining binding of 100% (binding; 1 µM).
For `CCCCC(=O)Nc1ccc(-c2ccc3ncn(CCC)c(=O)c3c2)cn1`, the remaining binding was 88% (binding, competition with immobilised ligand; 0.5 µM).
With `C=CC(=O)N1CCC([C@@H]2CCNc3c(C(N)=O)c(-c4ccc(Oc5ccccc5)cc4)nn32)CC1` the inhibition was 7% (enzyme activity, inhibitor; 1 µM).
With `C[C@H]1CC[C@H](n2c3cnccc3c3cnc(Nc4ccc5c(n4)CCN(C(=O)CO)C5)nc32)CC1` the remaining signal was 45% (cell-free assay; 1 µM).
